Source: ChEMBL document CHEMBL2169861, “Synthesis and biological evaluation of novel unsaturated carboxysteroids as human 5α-reductase inhibitors: a legitimate approach” (Eur J Med Chem, 2012)

How the values were obtained:
[1] = target: T1, 3-oxo-5-alpha-steroid 4-dehydrogenase 2 (Homo sapiens, UniProt P31213); assay: Inhibition of human type-2 5-alpha reductase expressed in HEK293 cells using [3H]-androstenedione as substrate after 30 mins by HPLC analysis; type: cell-based
T1 sequence (P31213 whole entry): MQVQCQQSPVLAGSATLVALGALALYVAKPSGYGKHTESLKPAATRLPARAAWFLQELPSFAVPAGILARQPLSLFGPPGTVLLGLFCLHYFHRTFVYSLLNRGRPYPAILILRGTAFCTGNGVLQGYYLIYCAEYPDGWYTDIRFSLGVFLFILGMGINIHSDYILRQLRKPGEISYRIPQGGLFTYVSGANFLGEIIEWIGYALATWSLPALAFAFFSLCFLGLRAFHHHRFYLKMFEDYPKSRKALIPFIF
Outline: (§1)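 Lysates of 80% confluent HEK293 cells stably expressing human type I or type II cDNA (pRcCMV), sonicated in 300 mM saccharose, 5 mM Tris-HCl, 0.1 mM EDTA. Final 500 nM androstenedione with [3H]androstenedione, NADPH-regenerating system (0.55 mM NADP, 5 mM glucose-6-phosphate, G6PDH), 2% DMSO; 30 min, 37 °C. Ether-extracted; conversion quantified by radio-HPLC on C8.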

[2] = system: Rattus norvegicus; assay: Anti-benign prostatic hyperplasia activity in Wistar rat assessed as reduction of vas deferens weight gain at 1 mg/kg, po qd for 14 days measured on day 15; type: functional; parameters: scale not given: the % may be the effect or the level left
Outline: (§2)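 Mature male Wistar rats, acclimatised one month, dosed orally once daily for 14 days with suspension in 0.50% carboxymethylcellulose at 5 ml/kg; vehicle controls; 5 rats/group. Killed under ether on day 15, 24 h after last dose; organs dissected free of fat and connective tissue, weighed, expressed per 100 g body weight. Mean ± SEM; one-way ANOVA with Dunnett's test.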

[3] = system: Rattus norvegicus; assay: Anti-benign prostatic hyperplasia activity in Wistar rat assessed as reduction of dorsal prostate weight gain at 1 mg/kg, po qd for 14 days measured on day 15; type: functional, Prostate gland; parameters: scale not given: the % may be the effect or the level left; outline: as §2
[4] = target: T2, 3-oxo-5-alpha-steroid 4-dehydrogenase 2 (Homo sapiens) (UniProt P31213); assay: Inhibition of human type-2 5-alpha reductase expressed in HEK293 cells using [3H]-androstenedione as substrate at 2 uM after 30 mins by HPLC analysis; type: cell-based; outline: as §1
T2 sequence (whole entry): T1 sequence (P31213 whole entry)

[5] = system: Rattus norvegicus; assay: Anti-benign prostatic hyperplasia activity in Wistar rat assessed as reduction of seminal vesicle weight gain per 100 gram of body weight at 1 mg/kg, po qd for 14 days measured on day 15; type: functional; outline: as §2
[6] = target: T3, 3-oxo-5-alpha-steroid 4-dehydrogenase 1 (Homo sapiens) (UniProt P18405); assay: Inhibition of human type-1 5-alpha reductase expressed in HEK293 cells using [3H]-androstenedione as substrate at 10 uM after 30 mins by HPLC analysis; type: cell-based; outline: as §1
T3 sequence (whole entry): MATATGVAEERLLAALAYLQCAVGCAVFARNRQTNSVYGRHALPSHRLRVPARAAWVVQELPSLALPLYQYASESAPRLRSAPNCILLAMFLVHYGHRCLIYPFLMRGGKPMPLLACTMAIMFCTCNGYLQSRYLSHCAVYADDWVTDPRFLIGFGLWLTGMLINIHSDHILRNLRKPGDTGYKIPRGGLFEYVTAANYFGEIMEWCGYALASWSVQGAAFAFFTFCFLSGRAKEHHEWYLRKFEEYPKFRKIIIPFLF

[7] = system: Rattus norvegicus; assay: Anti-benign prostatic hyperplasia activity in Wistar rat assessed as reduction of body weight gain at 1 mg/kg, po qd for 14 days measured on day 15; type: functional; parameters: scale not given: the % may be the effect or the level left; outline: as §2
[8] = system: Rattus norvegicus; assay: Anti-benign prostatic hyperplasia activity in Wistar rat assessed as reduction of epididymis weight gain at 1 mg/kg, po qd for 14 days measured on day 15; type: functional; parameters: scale not given: the % may be the effect or the level left; outline: as §2
[9] = system: Rattus norvegicus; assay: Toxicity in Wistar rat assessed as mortality at 1 mg/kg, po qd for 14 days measured on day 15; type: organism-based; parameters: dose 1 mg/kg, route oral; settings: in vivo, 336 h
Outline: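 Mature male Wistar rats, acclimatised one month, dosing begun after 9 weeks. Compound suspended in 0.50% carboxymethylcellulose sodium and given orally at 5 ml/kg once daily for 14 days. Vehicle-only control group, 5 animals per group. Mortality recorded over treatment. Rats weighed and killed under ether anaesthesia on day 15, 24 h after the last dose.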

[10] = system: Rattus norvegicus; assay: Anti-benign prostatic hyperplasia activity in Wistar rat assessed as reduction of adrenal weight gain per 100 gram of body weight at 1 mg/kg, po qd for 14 days measured on day 15; type: functional; outline: as §2
[11] = system: Rattus norvegicus; assay: Anti-benign prostatic hyperplasia activity in Wistar rat assessed as reduction of ventral prostate weight gain at 1 mg/kg, po qd for 14 days measured on day 15; type: functional, Prostate gland; parameters: scale not given: the % may be the effect or the level left; outline: as §2
[12] = target: T2, 3-oxo-5-alpha-steroid 4-dehydrogenase 2 (Homo sapiens); assay: Inhibition of human type-2 5-alpha reductase expressed in HEK293 cells using [3H]-androstenedione as substrate at 10 uM after 30 mins by HPLC analysis; type: cell-based; outline: as §1
[13] = system: Rattus norvegicus; assay: Anti-benign prostatic hyperplasia activity in Wistar rat assessed as reduction of liver weight gain per 100 gram of body weight at 1 mg/kg, po qd for 14 days measured on day 15; type: functional; outline: as §2
[14] = system: Rattus norvegicus; assay: Anti-benign prostatic hyperplasia activity in Wistar rat assessed as reduction of testis weight gain per 100 gram of body weight at 1 mg/kg, po qd for 14 days measured on day 15; type: functional; outline: as §2
[15] = target: T3, 3-oxo-5-alpha-steroid 4-dehydrogenase 1 (Homo sapiens); assay: Inhibition of human type-1 5-alpha reductase expressed in HEK293 cells using [3H]-androstenedione as substrate at 2 uM after 30 mins by HPLC analysis; type: cell-based; outline: as §1

| SMILES | IC50 [1] | Activity [2] | Activity [3] | inhibition [4] | Activity [5] | inhibition [6] | Activity [7] | Activity [8] | Activity [9] | Activity [10] | Activity [11] | inhibition [12] | Activity [13] | Activity [14] | inhibition [15] |
| --- | --- | --- | --- | --- | --- | --- | --- | --- | --- | --- | --- | --- | --- | --- | --- |
| C[C@]12CC[C@H]3[C@@H](CC=C4C=C(C(=O)O)CC[C@@H]43)[C@@H]1CCC2=O | 213 nM | 34.8% | 15.62% | 89.5% | 167.37 mg | 82.1% | 22.992% | 29.88% | Non-toxic | 15.019 mg | 22.56% | 100% | 3.078 g | 926.533 mg |  |
| C=CCN1C(=O)CC[C@H]2[C@@H]3CC=C4C=C(C(=O)O)CC[C@]4(C)[C@H]3CC[C@@]21C | 72.8 nM | 27.89% | 31.25% | 99.7% | 149.399 mg | 0.4% | 7.518% | 24.75% | Non-toxic | 17.967 mg | 35.34% | 100% | 3.168 g | 1094.935 mg |  |
| CCOC(=O)CCN1C(=O)CC[C@H]2[C@@H]3CC=C4C=C(C(=O)O)CC[C@]4(C)[C@H]3CC[C@@]21C | 26.5 nM | 37.55% | 28.75% | 100% | 136.605 mg | 8.5% | 15.618% | 25.41% | Non-toxic | 17.522 mg | 33.86% | 100% | 3.542 g | 1075.498 mg |  |
| CC(=O)N1C(=O)CC[C@H]2[C@@H]3CC=C4C=C(C#N)CC[C@]4(C)[C@H]3CC[C@@]21C |  |  |  |  |  | 2.2% |  |  |  |  |  | 23.2% |  |  |  |
| C[C@]12CCC(Br)=CC1=CC[C@@H]1[C@@H]2CC[C@]2(C)NC(=O)CC[C@@H]12 |  |  |  |  |  | 34.5% |  |  |  |  |  | 45.6% |  |  |  |
| C[C@]12CCC(C#N)=CC1=CC[C@@H]1[C@@H]2CC[C@@]2(C)[C@H]1CCC(=O)N2Cc1ccccc1 |  |  |  |  |  | 0% |  |  |  |  |  | 34.7% |  |  |  |
| CC(C)(C)NC(=O)[C@H]1CC[C@H]2[C@@H]3CC[C@H]4NC(=O)C=C[C@]4(C)[C@H]3CC[C@]12C [FINASTERIDE] | 30.3 nM | 14.45% | 45.32% |  | 105.51 mg |  | 8.032% | 14.4% | Non-toxic | 16.575 mg | 44.76% |  | 3.5097 g | 1058.022 mg |  |
| C[C@]12CC[C@H]3[C@@H](CC=C4C=C(C#N)CC[C@@H]43)[C@@H]1CCC2=O |  |  |  |  |  | 0% |  |  |  |  |  | 1.2% |  |  |  |
| C[C@]12CCC(C(=O)O)=CC1=CC[C@@H]1[C@@H]2CC[C@]2(C)NC(=O)CC[C@@H]12 |  | 26.33% | 46.5% |  | 186.102 mg | 0% | 8.323% | 13.98% | Non-toxic | 13.973 mg | 27.33% | 62.9% | 2.713 g | 993.729 mg |  |
| C[C@]12CCC(C#N)=CC1=CC[C@@H]1[C@@H]2CC[C@]2(C)NC(=O)CC[C@@H]12 |  |  |  |  |  | 27.6% |  |  |  |  |  | 9.9% |  |  |  |
| CCN1C(=O)CC[C@H]2[C@@H]3CC=C4C=C(C(=O)O)CC[C@]4(C)[C@H]3CC[C@@]21C | 22.1 nM | 19.32% | 28.37% | 100% | 151.015 mg | 32.3% | 5.409% | 17.25% | Non-toxic | 15.574 mg | 39.35% | 100% | 2.91 g | 1128.214 mg |  |
| CCN1C(=O)CC[C@H]2[C@@H]3CC=C4C=C(C#N)CC[C@]4(C)[C@H]3CC[C@@]21C |  |  |  |  |  | 56.1% |  |  |  |  |  | 48.9% |  |  |  |
| C[C@]12CCC(C#N)=CC1=CC[C@@H]1[C@@H]2CC[C@@]2(C)[C@H]1CCC(=O)N2CCC#N |  |  |  |  |  | 0% |  |  |  |  |  | 9.9% |  |  |  |
| C=CCN1C(=O)CC[C@H]2[C@@H]3CC=C4C=C(C#N)CC[C@]4(C)[C@H]3CC[C@@]21C |  |  |  |  |  | 20.8% |  |  |  |  |  | 3.3% |  |  |  |
| C[C@]12CCC(C#N)=CC1=CC[C@@H]1[C@@H]2CC[C@@]2(C)[C@H]1CCC(=O)N2C(=O)c1ccccc1 |  |  |  |  |  | 0% |  |  |  |  |  | 11.4% |  |  |  |
| CN1C(=O)CC[C@H]2[C@@H]3CC=C4C=C(C(=O)O)CC[C@]4(C)[C@H]3CC[C@@]21C | 54.1 nM | 29.36% | 39.96% | 99% | 126.262 mg | 18.9% | 6.517% | 31.75% | Non-toxic | 12.464 mg | 39.5% | 100% | 3.224 g | 956.392 mg |  |
| CN1C(=O)CC[C@H]2[C@@H]3CC=C4C=C(C#N)CC[C@]4(C)[C@H]3CC[C@@]21C |  | 14.58% | -8.07% |  | 223.05 mg | 93% | 6.767% | 10.11% | Non-toxic | 21.311 mg | 6.72% | 13.5% | 4.861 g | 932.988 mg | 64% |
